ChEMBL document CHEMBL4346682 (Eur J Med Chem, 2019)
Active and inactive are the calls of the source. The calls are words filed in the database; no cut-off is given here.

How the values were obtained:
Tubulin (Homo sapiens) = Tubulin (Homo sapiens) (UniProt P68371+Q9H4B7+P0DPH7+P68366+Q13509+Q71U36+P04350+Q3ZCM7+P07437+P68363+Q9BQE3+Q6PEY2+Q13885+Q9BVA1+Q9BUF5); experiment: Inhibition of human tubulin polymerization assessed as induction of tubulin polymerization destabilization at 30 uM by turbidimetric assay
L1210 = experiment: Antiproliferative activity against mouse L1210 cells measured after 96 hrs by Coulter counter method; assay type: functional, cell-based; details: L1210, 96 h
How it was run: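 L1210 suspension cells seeded at 60,000 cells/well with a range of compound concentrations, grown 96 h, counted in a Coulter counter. IC50 is the concentration reducing proliferation by 50%, mean ± SD of three independent experiments.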

Tubulin (Bos taurus) = Tubulin (Bos taurus) (UniProt Q6B856+Q862L2+Q862F3); experiment: Binding affinity to calf brain tubulin assessed as binding constant incubated for 30 mins in presence of R-PT by fluorescence based method
How it was run: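 Competition assay with calf brain tubulin. A premixed 0.2 µM R-PT plus 0.2 µM tubulin sample was exposed to ligand at 0–70 µM in 10 mM sodium phosphate, 0.1 mM GTP, pH 7.0, incubated 30 min at 25 °C. Fluorescence read at 456 nm (excitation 374 nm). Kb fitted by competition analysis, mean of three experiments ± StdError.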

HMEC-1 [1] = experiment: Antiproliferative activity against human HMEC1 cells measured after 4 days by Coulter counter method; assay type: functional, cell-based; details: HMEC-1, 96 h
CCRF-CEM = experiment: Antiproliferative activity against human CEM cells measured after 96 hrs by Coulter counter method; assay type: functional, cell-based
How it was run: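 CEM suspension cells seeded at 60,000 cells/well with a range of compound concentrations, grown 96 h, then counted. Medium is DMEM with 10% FBS, 0.01 M Hepes and 1 mM sodium pyruvate, 37 °C, 5% CO2.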

HeLa [2] = experiment: Antiproliferative activity against human HeLa cells measured after 3 days by Coulter counter method; assay type: functional, cell-based; details: 72 h
HeLa [3] = experiment: Cell cycle arrest in human HeLa cells assessed as accumulation at G2/M phase at 2 uM measured after 24 hrs by DAPI staining based HCS analysis; assay type: functional
HeLa [4] = experiment: Cell cycle arrest in human HeLa cells assessed as accumulation at G2/M phase at 0.4 uM measured after 24 hrs by DAPI staining based HCS analysis; assay type: functional
HeLa [5] = experiment: Cell cycle arrest in human HeLa cells assessed as accumulation at G2/M phase at 0.08 uM measured after 24 hrs by DAPI staining based HCS analysis; assay type: functional
HeLa [6] = experiment: Cell cycle arrest in human HeLa cells assessed as accumulation at G2/M phase at 0.016 uM measured after 24 hrs by DAPI staining based HCS analysis; assay type: functional
HMEC-1 [7] = experiment: Vascular disrupting activity in human HMEC1 cells at 0.08 to 2 uM after 90 mins; assay type: functional, cell-based
How it was run: (§1)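 HMEC-1 seeded at 60,000 cells/well on matrigel (10 mg/mL, gelled 30 min at 37 °C) in DMEM with 10% FCS. After 3 h at 37 °C, once tube-like networks formed, compound was added at 2, 0.4 or 0.08 µM. After 90 min, images taken at 100× and meshes, branching points and tube length quantified.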

HMEC-1 [8] = experiment: Vascular disrupting activity in human HMEC1 cells at 0.4 uM after 90 mins; assay type: functional, cell-based
How it was run: as §1

HMEC-1 [9] = experiment: Cell cycle arrest in human HMEC1 cells assessed as accumulation at G2/M phase at 0.08 uM measured after 24 hrs by propidium iodide based FACSCalibur flow cytometry; assay type: functional
How it was run: (§2)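 HMEC-1 seeded at 125,000 cells/well in DMEM with 10% FBS and exposed to compound after 24 h. After another 24 h, DNA was stained with propidium iodide and analysed by flow cytometry within 3 h. Debris and clumps were gated out, and sub-G1, G1, S and G2/M fractions estimated with region markers.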

HMEC-1 [10] = experiment: Cell cycle arrest in human HMEC1 cells assessed as accumulation at G2/M phase at 0.4 uM measured after 24 hrs by propidium iodide based FACSCalibur flow cytometry; assay type: functional
How it was run: as §2

| SMILES | Activity (Tubulin (Homo sapiens)) | IC50 (L1210) | Kb (Tubulin (Bos taurus)) | IC50 (HMEC-1 [1]) | IC50 (CCRF-CEM) | IC50 (HeLa [2]) | Activity (HeLa [3]) | Activity (HeLa [4]) | Activity (HeLa [5]) | Activity (HeLa [6]) | Activity (HMEC-1 [7]) | Activity (HMEC-1 [8]) | Activity (HMEC-1 [9]) | Activity (HMEC-1 [10]) |
| --- | --- | --- | --- | --- | --- | --- | --- | --- | --- | --- | --- | --- | --- | --- |
| CC(Nc1ccccc1Oc1ccc(C(C)O)cc1)=C1C(=O)CC(c2ccccc2)CC1=O (stereo unspecified) | Active | 58 nM | 3.13 ×10⁶ /M | 140 nM | 120 nM | 75 nM | – | – | – | – | – | – | – | – |
| CC(=O)c1ccc(Oc2ccccc2NC(C)=C2C(=O)CC(c3ccccc3)CC2=O)cc1 (stereo unspecified) | – | 190 nM | – | 180 nM | 220 nM | 130 nM | – | – | – | – | – | – | – | – |
| COc1cccc(Oc2ccccc2NC(C)=C2C(=O)CC(c3ccccc3)CC2=O)c1 (stereo unspecified) | Active | 58 nM | 15.7 ×10⁶ /M | 59 nM | 41 nM | 93 nM | – | – | – | – | – | – | – | – |
| CC(Nc1ccccc1Oc1cccc(N)c1)=C1C(=O)CC(c2ccccc2)CC1=O (stereo unspecified) | Active | 53 nM | 5.56 ×10⁶ /M | 41 nM | 42 nM | 82 nM | – | – | – | – | – | – | – | – |
| COc1cc2c(c(OC)c1OC)-c1ccc(OC)c(=O)cc1[C@@H](NC(C)=O)CC2 | – | – | – | – | – | – | Active | Active | Active | Active | – | – | – | – |
| CC(Nc1ccccc1Oc1ccc(Cl)cc1)=C1C(=O)CC(c2ccccc2)CC1=O (stereo unspecified) | – | 250 nM | – | 260 nM | 190 nM | 500 nM | – | – | – | – | – | – | – | – |
| CC(Nc1ccccc1Oc1ccc(N)cc1)=C1C(=O)CC(c2ccccc2)CC1=O (stereo unspecified) | Active | 40 nM | 11.8 ×10⁶ /M | 47 nM | 37 nM | 39 nM | Active | Active | Active | Active | Dose-dependent effect | Active | Active | – |
| COc1cc([C@@H]2c3cc4c(cc3[C@H](O)[C@H]3COC(=O)[C@H]23)OCO4)cc(OC)c1OC | Active | – | – | – | – | – | – | – | – | – | – | – | – | – |
| COc1ccc(/C=C\c2cc(OC)c(OC)c(OC)c2)cc1OP(=O)(O)O [FOSBRETABULIN DISODIUM] | – | 13 nM | – | – | – | – | – | – | – | – | – | – | – | – |
| COc1ccc(Oc2ccccc2NC(C)=C2C(=O)CC(c3ccccc3)CC2=O)cc1 (stereo unspecified) | Active | 140 nM | 5.23 ×10⁶ /M | 83 nM | 120 nM | 160 nM | – | – | – | – | – | – | – | – |
| CCOc1ccccc1NC(C)=C1C(=O)CC(c2ccccc2)CC1=O (stereo unspecified) | Active | 190 nM | 13 ×10⁶ /M | 100 nM | 190 nM | 180 nM | – | – | – | – | – | – | – | – |
| COc1ccc(Oc2ccccc2NC(C)=C2C(=O)CC(c3ccccc3)CC2=O)cc1OC (stereo unspecified) | Active | 65 nM | 2.24 ×10⁶ /M | 140 nM | 160 nM | 54 nM | – | – | – | – | – | – | – | – |
| CC(Nc1ccccc1Oc1cccc(F)c1)=C1C(=O)CC(c2ccccc2)CC1=O (stereo unspecified) | – | 330 nM | – | 360 nM | 170 nM | 550 nM | – | – | – | – | – | – | – | – |
| COc1cc(Oc2ccccc2NC(C)=C2C(=O)CC(c3ccccc3)CC2=O)ccc1N (stereo unspecified) | Active | 26 nM | 18.1 ×10⁶ /M | 29 nM | 12 nM | 33 nM | Active | Active | Active | Active | Dose-dependent effect | Active | – | Active |
| CC(Nc1ccccc1Oc1ccccc1)=C1C(=O)CC(c2ccccc2)CC1=O (stereo unspecified) | Active | 86 nM | 6.46 ×10⁶ /M | 160 nM | 170 nM | 79 nM | – | – | – | – | – | – | – | – |
